Results gathered from unrelated publications.
Converted amounts (≈) assume the structure as drawn.
Organism: Staphylococcus epidermidis
Observed: microbial growth

Compound | method | strain | setting | measurement | value
CN[C@H](CC(C)C)C(=O)N[C@H]1C(=O)N[C@@H](CC(N)=O)C(=O)N[C@H]2C(=O)N[C@H]3C(=O)N[C@H](C(=O)N[C@H](C(=O)O)c4cc(O)cc(O)c4-c4cc3ccc4O)[C@H](O)c3ccc(c(Cl)c3)Oc3cc2cc(c3O[C@@H]2O[C@H](CO)[C@@H](O)[C@H](O)[C@H]2O[C@H]2C[C@](C)(N)[C@H](O)[C@H](C)O2)Oc2ccc(cc2Cl)[C@H]1O | – | – | clinical isolate | MIC | 0.78 µg/mL (≈ 0.538 µM)
Cc1ccc2[nH]nc(-c3nnc(Nc4ccc(C)c(C)c4)s3)c2c1 | – | ATCC12228 | – | MIC | 172 µg/mL (≈ 512 µM)
C=C[C@]1(C)C[C@@H](OC(=O)CS[C@@H]2C[C@H]3CC[C@@H](C2)N3C)[C@]2(C)[C@H](C)CC[C@]3(CCC(=O)[C@H]32)[C@@H](C)[C@@H]1O | – | – | clinical isolate | MIC90 | 0.0625 µg/mL (≈ 0.121 µM)
Cc1ccc2[nH]nc(-c3nnc(Nc4ccc(F)cc4Cl)s3)c2c1 | – | ATCC12228 | – | MIC | 118 µg/mL (≈ 328 µM)
Cc1c2c(nn1C)CSCc1cc(n(C)n1)CSc1cc(c3ccccc3c1)OCCCc1c(C(=O)O)n(C)c3c-2c(Cl)ccc13 | broth dilution | – | clinical isolate | MIC50 | 12.5 µM
CN[C@H](CC(C)C)C(=O)N[C@H]1C(=O)N[C@@H](CC(N)=O)C(=O)N[C@H]2C(=O)N[C@H]3C(=O)N[C@H](C(=O)N[C@H](C(=O)O)c4cc(O)cc(O)c4-c4cc3ccc4O)[C@H](O)c3ccc(c(Cl)c3)Oc3cc2cc(c3O[C@@H]2O[C@H](CO)[C@@H](O)[C@H](O)[C@H]2O[C@H]2C[C@](C)(N)[C@H](O)[C@H](C)O2)Oc2ccc(cc2Cl)[C@H]1O | broth dilution | – | clinical isolate | MIC50 | 1 µg/mL
Cc1ccc2[nH]nc(-c3nnc(Nc4ccc(Cl)c(Cl)c4)s3)c2c1 | – | ATCC12228 | – | MIC | 187 µg/mL (≈ 498 µM)
CC[C@H]1OC(=O)[C@H](C)[C@@H](O[C@H]2C[C@@](C)(OC)[C@@H](O)[C@H](C)O2)[C@H](C)[C@@H](O[C@@H]2O[C@H](C)C[C@H](N(C)C)[C@H]2O)[C@](C)(O)C[C@@H](C)/C(=N\OCOCCOC)[C@H](C)[C@@H](O)[C@]1(C)O | – | MRSE | clinical isolate | MIC90 | > 128 µg/mL
CNC(C)C1CCC(N)C(OC2C(N)CC(N)C(OC3OCC(C)(O)C(NC)C3O)C2O)O1 (stereo not shown) | broth dilution | – | – | MIC | 1 µg/mL (≈ 2.09 µM)
CCn1cc(C(=O)O)c(=O)c2cc(F)c(N3CCNCC3)cc21 | – | – | clinical isolate | MIC | 0.2 µg/mL (≈ 0.626 µM)
